A selection: hits, their analogues and other compounds. The true share with any hit is near 3.5%.
MrgX1 antagonist: antagonists of human MrgX1 receptor. Q96LB2. MRGX1-HEK293 calcium flux, Fluo-4, BAM8-22 antagonism; hits give low values. B-score at 10 µM. hit rate 1.3% among 310,000;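 active = calcium-response B-score plate-corrected more than 3 library SD below zero, starting fluorescence within 5 deviations, no agonist response on first addition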;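 also: peak minus trough fluorescence over baseline after final BAM8-22 challenge near maximal dose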
Target sequence (Q96LB2 whole entry, looked up): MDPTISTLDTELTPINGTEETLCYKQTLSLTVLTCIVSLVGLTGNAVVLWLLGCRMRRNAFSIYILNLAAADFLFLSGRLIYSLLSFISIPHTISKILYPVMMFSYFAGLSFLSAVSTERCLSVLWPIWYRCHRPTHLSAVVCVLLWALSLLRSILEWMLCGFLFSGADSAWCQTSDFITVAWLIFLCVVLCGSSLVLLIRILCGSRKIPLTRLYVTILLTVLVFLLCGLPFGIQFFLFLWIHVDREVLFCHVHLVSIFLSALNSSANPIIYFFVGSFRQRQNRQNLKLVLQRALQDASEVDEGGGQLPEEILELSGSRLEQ
MrgX1 agonist: activates human MrgX1 receptor signaling | Q96LB2 | MrgX1-HEK293 cells, Fluo-4 calcium fluorescence, agonist mode; hits give high values | B-score at 10 µM | hit rate 0.44% among 310,000 | AID 588627;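 active = calcium response B-score plate-corrected fluorescence ratio at least 3 library SD, with starting fluorescence B-score inside 5 SD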
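Assay system: stable human MrgX1 HEK293 cell line. Quantity: 15,000 cells per well. Schedule: cells plated overnight, dye loaded 0.5 h 37 °C, 0.5 h room temperature. Detection: Fluo-4 NW calcium-flux fluorescence, kinetic read. Read-out basis: peak-minus-minimum fluorescence over baseline, converted to B scores. Control set: positive and negative control wells on each plate.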
RGS4 act: RGS4 potentiation or activation. HEK293 M3R/inducible RGS4, carbachol calcium flux Fluo4; hits give low values. B-score at 10 µM. hit rate 0.92% among 310,000. AID 463111;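 active = B-score of the integrated calcium signal more than 4 SD below the library mean, with starting fluorescence not abnormally high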;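 also: negative B-score means reduced calcium response which marks RGS4 activation or potentiation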
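Reagent: ECmax carbachol challenge; Test system: M3R-expressing HEK293 line, RGS4 induced by doxycycline; Schedule: overnight RGS4 induction, 30 min dye load 37 °C, 20 min compound RT; Detection: calcium dye Fluo4 fluorescence; Read-out: Agonist-evoked peak-minus-minimum fluorescence over baseline, integrated ratio, B score.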
RGS4 block: human RGS4 inhibition; HEK293 M3R/RGS4 inducible, Fluo-4 calcium flux; hits give high values; triggered by carbachol at its EC20; AID 463165; B-score at 10 µM; hit rate 0.45% among 310,000;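 active = B-score, a plate-corrected calcium signal, over three deviations above library mean, with baseline fluorescence within five deviations of library mean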;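 also: RGS4 expression induced by doxycycline in cells with stable M3 receptor; B-score is computed from the integrated fluorescence ratio over baseline after carbachol; higher B-score means a larger calcium signal and so more RGS4 inhibition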
Target sequence (P49798 whole entry, looked up): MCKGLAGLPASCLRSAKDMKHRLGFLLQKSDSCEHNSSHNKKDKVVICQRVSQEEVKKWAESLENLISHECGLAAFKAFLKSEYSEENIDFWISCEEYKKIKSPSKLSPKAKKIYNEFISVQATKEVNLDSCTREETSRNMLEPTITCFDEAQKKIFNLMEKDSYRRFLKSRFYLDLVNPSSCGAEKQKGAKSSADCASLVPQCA
MrgX1 allo act: allosterically activates human MrgX1 receptor signaling; MrgX1-HEK293, Fluo-4 calcium flux, FDSS; hits give high values; AID 588675; Q96LB2; hit rate 0.63% among 310,000; B-score at 10 µM;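 active = plate-corrected calcium response at least 3 library SD above typical, normal starting fluorescence, not activating the receptor alone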;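 also: compound read alongside a low EC10 to EC30 dose of BAM8-22 agonist; peak minus trough fluorescence over baseline measured at the second addition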
RGS4 inh valid: validation of RGS4 inhibitors | shares compounds with RGS4 block | HEK293 M3R/RGS4, carbachol calcium Fluo-4 fluorescence; carbachol added at its EC20; 0 = buffer wells, 100 = carbachol control | calcium response, % at 10 µM | hit rate 65% among 1,700 | AID 492999;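 active = duplicate-averaged calcium response above the buffer-only control mean plus 5 SD of those controls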;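 also: integrated fluorescence ratio F max minus min over baseline F0; higher response in RGS4-induced cells means RGS4 inhibition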
M3R Ca ctr: checks RGS4 inhibitor effects in non-induced HEK293 M3R cells; shares compounds with RGS4 block; carbachol calcium Fluo-4; submaximal (EC20) carbachol stimulus; buffer wells 0%, carbachol control wells 100%; activity (percent), % at 10 µM; hit rate 20% among 1,900; AID 493000; call rule not given here;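 also: RGS4 induction absent so cells express M3R without RGS4; higher means more calcium signal and flags a non-specific hit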
RGS4 inh ctr2: second counter-screen for RGS4 inhibitors: non-induced cells without carbachol | hit rate 22% among 1,900 | shares compounds with RGS4 block | calcium response (agonist-mode artifact), % at 10 µM | AID 493001 | HEK293 M3R/RGS4 non-induced, Fluo-4 calcium, no carbachol; normalised: buffer wells 0%, carbachol wells 100%;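 active = duplicate-averaged calcium rise in uninduced cells above buffer wells' mean plus 5 SD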
Large screens that a line does not name were inactive (follow-up assays come after a bar, where shown).

Cc1ccc2nc(NNC(=O)c3ccc(S(=O)(=O)N4CCc5ccccc5C4)cc3)sc2c1	none | M3R Ca ctr inactive | RGS4 inh ctr2 inactive
CCOc1c([N+](=O)[O-])cc2c(C)c(C(=O)N3CCN(C)CC3)oc2c1OCC	none
Cc1cccc(C(=O)Nc2ccc(C(=O)/C=C/c3cccnc3)cc2)c1	none
O=C(O)CSc1nc(-c2ccccc2)nc2c1oc1ccccc12	none | RGS4 inh valid inactive | M3R Ca ctr inactive | RGS4 inh ctr2 inactive
O=C(O)CCc1ccc(-c2ccccc2)o1	RGS4 block 5.1 | RGS4 inh valid 5.0% | M3R Ca ctr inactive | RGS4 inh ctr2 inactive
CCOc1cccc(-c2c(C(=O)N/N=C/c3cccs3)nnn2-c2nonc2N)c1	RGS4 block 5.6 | RGS4 inh valid 30% | M3R Ca ctr inactive | RGS4 inh ctr2 inactive
S=c1[nH]nc(-c2cccs2)n1/N=C/c1c(Cl)cccc1Cl	RGS4 block 11 | RGS4 inh valid 17% | M3R Ca ctr inactive | RGS4 inh ctr2 inactive
COc1ccc2c(c1)OC[C@H]1[C@H]2N2C(=O)c3cc(OC)c(OC)cc3NC(=O)[C@@]2(C)[C@H]1c1ccccc1	none (no result: RGS4 act, RGS4 block)
CC1Cc2ccccc2N1Cc1cc(=O)n2ccsc2n1 (configuration not stated)	none (no result: RGS4 act, RGS4 block)
O=C(/C=C/c1cccnc1)c1ccc(F)c(F)c1	RGS4 block 21 | RGS4 inh valid 27% | M3R Ca ctr 46% | RGS4 inh ctr2 inactive
O=C(/C=C/c1ccc(NC(=O)c2ccccc2-c2ccccc2C(=O)O)cc1)c1ccccc1	RGS4 block 28 | RGS4 inh valid 60% | M3R Ca ctr inactive | RGS4 inh ctr2 13%
CC(=O)Nc1ccccc1NC(=O)c1ccccc1-c1ccccc1	none
COC(=O)[C@]1(CC(C)C)N[C@H](c2ccc(-c3cccc(Cl)c3)cc2)[C@@H]2C(=O)N(C)C(=O)[C@@H]21	none
CCn1nc(NS(=O)(=O)c2ccccc2)c2cc3cccc(C)c3nc21	none | M3R Ca ctr inactive | RGS4 inh ctr2 inactive
O=[N+]([O-])c1ccc(Cl)c(S(=O)(=O)Nc2cccc(-c3ccc(N4CCCC4)nn3)c2)c1	none
Cc1ccc(N(CC(=O)N2CCCCCC2)S(C)(=O)=O)cc1Cl	none
COc1ccc(/C=C/C(=O)c2ccc3c(c2)OCCO3)cc1[N+](=O)[O-]	RGS4 block 8.1 | RGS4 inh valid 6.0% | M3R Ca ctr inactive | RGS4 inh ctr2 inactive
CCn1c2ccccc2c2cc(NC(=O)CSc3nnc(-c4ccccc4OC)n3N)ccc21	none | M3R Ca ctr inactive | RGS4 inh ctr2 inactive
O=C(Cc1ccccc1)Nc1cccc(N2C(=O)C=CC2=O)c1	RGS4 block 7.5 | RGS4 inh valid 12% | M3R Ca ctr inactive | RGS4 inh ctr2 42%
CN(C)c1ccc(N=Cc2ccco2)cc1	none (no result: RGS4 act, RGS4 block)
COC(=O)c1ccc(CN2CCC(CO)(Cc3cccc(OC)c3)CC2)cc1	none
CC(=O)Nc1cccc(NC(=O)CSc2ncc(C(=O)Nc3ccc(F)cc3)c(=O)n2C)c1	none | RGS4 inh valid inactive | M3R Ca ctr inactive | RGS4 inh ctr2 inactive
COc1ccc(Nc2nnc(-c3ccccc3)c3ccccc23)cc1C(=O)N1CCCCC1	RGS4 block 5 | RGS4 inh valid 148% | M3R Ca ctr 88% | RGS4 inh ctr2 inactive
O=C(c1ccco1)N1CCN(c2ncnc3c(-c4ccc(Cl)cc4)nsc23)CC1	RGS4 block 5.2 | RGS4 inh valid inactive | M3R Ca ctr inactive | RGS4 inh ctr2 inactive
O=C(NCc1ccccc1)C12CC3CC(CC(C3)C1)C2	none
Cc1cc2cc(C)c(NCCNC(=O)c3ccccc3F)nc2cc1C	none | RGS4 inh valid inactive | M3R Ca ctr inactive | RGS4 inh ctr2 inactive
Cc1cccc(-c2cc(C(=O)N/N=C/c3cccnc3)c3ccccc3n2)c1	none
Cc1[nH]n(-c2ccccc2)c(=O)c1C(C[N+](=O)[O-])c1ccc(Cl)cc1 (configuration not stated)	MrgX1 agonist 32, RGS4 block 10 | RGS4 inh valid 28% | M3R Ca ctr inactive | RGS4 inh ctr2 11%
COc1ccc(/C=N/NS(=O)(=O)c2ccc(F)cc2)cc1COc1cc(F)ccc1[N+](=O)[O-]	none
CS(=O)(=O)n1nc(OC(=O)c2cc(Br)ccc2Cl)cc1N	none
CCn1cc(C(=O)N2CCN(c3ccc(OC)cc3)CC2)c(=O)c2cc(S(=O)(=O)N3CCOCC3)ccc21	none
CCOc1cc(C(=O)Nc2ncn[nH]2)cc(OCC)c1OCC	none
COc1cccc(CN(C)C(=O)Cc2c[nH]c3ccccc23)c1	none
Cc1ccc2nc(N(CCCN(C)C)C(=O)c3ccc(S(=O)(=O)N4CCCCCC4)cc3)sc2c1	none
Cc1ccccc1CNC(=O)CCn1nc(C)c2c(C)n(-c3ccccc3)nc2c1=O	none
O=S(=O)(CCc1ccncc1)c1ccc(Cl)cc1	none
O=C(CN1CCN(Cc2ccccc2Cl)CC1)N/N=C/c1ccccn1	none
Cc1ccc(-c2cc(C(F)F)nc(NCc3cccnc3)n2)cc1	RGS4 block 7.7 | RGS4 inh valid inactive | M3R Ca ctr inactive | RGS4 inh ctr2 inactive
Cc1cc(C)c(OCC(=O)N(Cc2ccccc2)C2CCS(=O)(=O)C2)c(C)c1 (configuration not stated)	none
Cc1ccc(OCC(=O)NNC(=O)c2ccco2)c(C)c1	RGS4 block 29.7 | RGS4 inh valid inactive | M3R Ca ctr inactive | RGS4 inh ctr2 inactive
O=C1/C(=C/c2cccc(Br)c2)SC(=S)N1CCC(=O)N(CCO)c1ccccc1	RGS4 block 5.3 | RGS4 inh valid 16% | M3R Ca ctr 34% | RGS4 inh ctr2 inactive
CC(C)NC(C(=O)Nc1cc(Cl)cc(Cl)c1)c1ccccc1 (configuration not stated)	none
Cc1ccc(C)c(-c2csc(NC(=O)c3cnccn3)n2)c1	none
COc1cccc(-c2c(C(=O)N/N=C/c3cccs3)nnn2-c2nonc2N)c1	MrgX1 antagonist -7.6 | M3R Ca ctr 40% | RGS4 inh ctr2 inactive
CN(C)/N=C/C=C1\CC/C(=C\c2ccc(F)c(F)c2)C1=O	none | M3R Ca ctr inactive | RGS4 inh ctr2 16%
CC(=O)n1cc(C(C[N+](=O)[O-])SCCN)c2ccccc21 (configuration not stated)	MrgX1 agonist 58, RGS4 block 4.7 | RGS4 inh valid 55% | M3R Ca ctr inactive | RGS4 inh ctr2 34%
CN(C(=O)CSc1nc2[nH]ncc2c(=O)[nH]1)c1ccccc1	none
CCOC(=O)c1cc(CC)sc1/N=C/c1c(O)ccc2ccccc12	none

Screens from PubChem BioAssay.
